In PMC7051832 (ACS chemical biology, 2019):

Key:
[1] = biological target: E. coli dihydrofolate reductase (ecDHFR) (Escherichia coli, UniProt P0ABQ4); assay: NMR 15N-HSQC titration of model fragments binding to ecDHFR
In short: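 15N-ecDHFR at 100 μM, in bulk buffer (20 mM Tris pH 8.5, 100 mM NaCl, 10 mM DTT, 0.02% azide) or in reverse micelles (52.5 mM 10MAG, 18 mM LDAO, 4.5 mM DTAB, hexanol, pentane; W0 15; 5 mM in water core). Titrated with fragment. 15N-HSQC at 25 °C, 1024 × 64 complex points, 32 scans. Chemical shift perturbations fitted for Kd; error from fitting.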

[2] = biological target: interleukin-1β (IL-1β) (Homo sapiens, UniProt P01584); assay: Reverse micelle; assay type: binding; details: RM encapsulated IL-1β
Sequence of interleukin-1β (IL-1β) (P01584 117-269): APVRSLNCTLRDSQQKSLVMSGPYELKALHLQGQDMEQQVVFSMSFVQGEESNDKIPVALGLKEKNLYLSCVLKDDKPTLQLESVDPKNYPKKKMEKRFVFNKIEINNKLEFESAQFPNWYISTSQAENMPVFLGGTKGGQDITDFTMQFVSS

Sequence of E. coli dihydrofolate reductase (ecDHFR) (P0ABQ4 whole entry, the tested form may be a part): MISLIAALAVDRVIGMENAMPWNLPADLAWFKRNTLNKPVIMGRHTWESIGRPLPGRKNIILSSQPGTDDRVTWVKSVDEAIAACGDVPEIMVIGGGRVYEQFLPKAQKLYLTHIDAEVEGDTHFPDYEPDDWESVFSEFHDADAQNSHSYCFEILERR

Compound	Kd ([1]; binding to ecDHFR, natural cofactor, NMR titration)	degree of saturation of the protein ([1]; same absolute amounts of protein and ligand, both bulk and RM samples)	binding sites on the protein surface [2]
NC(=O)c1ccc[n+]([C@@H]2O[C@H](COP(=O)([O-])OP(=O)(O)OC[C@H]3O[C@@H](n4cnc5c(N)ncnc54)[C@H](OP(=O)(O)O)[C@@H]3O)[C@@H](O)[C@H]2O)c1 [NADP^+]	9 ± 2 µM	saturated the enzyme in both bulk and RM samples	–
OCc1ccc2nccn2c1 [imidazo[1,2-a]pyridine-6-ylmethanol]	–	–	bound to multiple sites on the protein surface
